INS-1E ATP HTS = protection of INS-1E cells from cytokine death, primary screen, ATP luminescence, single point | INS-1E cytokine-induced death, 48 h; normalised: neutral wells 0, positive control 100 | protection from cytokine-induced ATP loss, % at 10 µM | 20,000 tested, 0.1% active;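 active means mean replicate protection from cytokine-induced ATP loss at least 50% and at least 75% of replicates each reaching 50%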
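Assay system: INS-1E rat insulinoma cells. Amount: 8000 cells per well. Medium: phenol-red-free RPMI with 5% fetal bovine serum. Reagent: IL-1β, TNF-α and IFN-γ cytokine mix. Doses: one compound concentration, pin transfer. Schedule: 48 h co-treatment, 10 min post-lysis read. Detection: CellTiter-Glo luminescence measuring cellular ATP.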
A1 apoptosis 2 = A1 inhibitors via caspase activation, primary screen, cell-based, luminescence, HTS, two replicates; MEF A1-2A-BIM cells, caspase-Glo luminescence, 3 h; percent of clofoctol response, DMSO zero; caspase activation, % (no concentration beside the values); 24,000 tested, under 10 active; AID 2465, 2010; in the data active means caspase activation above about 5.9%
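Test system – A1-2A-BIM-expressing MEF cells · Input – 2500 cells/well · Medium – RPMI-1640 growth medium with 10% FBS · Compound dosing – 50 nL pinned compound · Timing – 3 h compound exposure at 37 °C · Technique – Caspase-Glo luminescence (DEVD substrate) · Evaluation – Caspase-3/7 activity from luminescence increase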
T cruzi intra = inhibitors of intracellular Trypanosoma cruzi, primary screen, cell-based, plate reader, single point, set 2; intracellular Trypanosoma cruzi in host cells; activity score (inhibition), % at 5.01 µM; 22,000 tested, 4.9% active; in the data active means activity score above about 55%;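 further: parasites and compound incubated about four days before reading; 0% = median of neutral control wells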
Numbers without * were called inactive; x = no result shown. Shown is part of a subset that was picked to be rich in hits.

SMILES	INS-1E ATP HTS	A1 apoptosis 2	T cruzi intra
C[C@H](CO)N1C[C@H](C)[C@H](CN(C)CC2CCCCC2)Oc2ccc(NC(=O)Nc3ccc(C(F)(F)F)cc3)cc2CC1=O	-78.6	0.2	60.4*
C[C@H](CO)N1C[C@H](C)[C@H](CN(C)Cc2ccc(Oc3ccccc3)cc2)Oc2ccc(NC(=O)Cc3ccccc3)cc2CC1=O	-41.2	0.7	54.2
COc1ccc(CN(C)C[C@@H]2Oc3ccc(NS(=O)(=O)c4ccc(Cl)cc4)cc3CC(=O)N([C@@H](C)CO)C[C@H]2C)cc1	x	-1.2	x
Cc1noc(C)c1NC(=O)N(C)C[C@@H]1Oc2ccc(NC(=O)Cc3cn(C)c4ccccc34)cc2C(=O)N([C@H](C)CO)C[C@H]1C	x	0.3	-8.3
C[C@H]1CN([C@@H](C)CO)C(=O)c2cccc(NC(=O)c3ccncc3)c2O[C@@H]1CN(C)Cc1ccc(C(=O)O)cc1	16.9	-0.2	-13.6
C[C@H](CO)N1C[C@H](C)[C@@H](CN(C)CC2CCCCC2)Oc2c(NC(=O)Nc3ccc(C(F)(F)F)cc3)cccc2C1=O	-70.8	0.2	69.3*
COc1ccc(NC(=O)Nc2ccc3c(c2)C(=O)N([C@H](C)CO)C[C@H](C)[C@@H](CN(C)C(=O)CCC(F)(F)F)OCCCC[C@H](C)O3)cc1	x	1.6	x
C[C@H](CO)N1C[C@H](C)[C@@H](CN(C)CC2CCCCC2)Oc2c(NC(=O)c3nc4ccccc4s3)cccc2C1=O	-40.5	x	63.6*
COc1ccc(S(=O)(=O)N(C)C[C@H]2Oc3c(NS(=O)(=O)c4ccc(Cl)cc4)cccc3C(=O)N([C@H](C)CO)C[C@H]2C)cc1	-9.6	-0.5	-3.2
C[C@@H]1CN([C@H](C)CO)C(=O)c2cccc(NC(=O)Nc3ccc(C(F)(F)F)cc3)c2O[C@@H]1CN(C)CC1CC1	-8.8	-0.2	-38.9
C[C@@H]1CN([C@H](C)CO)C(=O)Cc2cc(NC(=O)Nc3ccc(C(F)(F)F)cc3)ccc2O[C@H]1CN(C)CC1CCCCC1	-18.2	x	82.8*
C[C@H](CO)N1C[C@H](C)[C@@H](CN(C)C(=O)Nc2ccc(C(F)(F)F)cc2)OCCCC[C@H](C)Oc2ccc(N(C)C)cc2C1=O	x	0.0	x
O=C(N/N=C/c1ccc(F)c(Oc2ccccc2)c1)c1ccccc1O	0.2	-4.6	-2.8
C[C@H]1CN([C@@H](C)CO)C(=O)c2cccc(NS(=O)(=O)c3ccccc3)c2O[C@H]1CN(C)CC1CC1	-0.3	-0.6	-2.6
C[C@@H]1CCCCO[C@@H](CN(C)C)[C@H](C)CN([C@@H](C)CO)C(=O)c2cc(NC(=O)NC3CCCCC3)ccc2O1	x	0.9	x
C[C@@H]1CN([C@@H](C)CO)C(=O)Cc2cc(NS(=O)(=O)c3ccc(Cl)cc3)ccc2O[C@@H]1CN(C)Cc1ccc(C(F)(F)F)cc1	-20.0	-0.4	58.2*
Cc1ccc(S(=O)(=O)Nc2ccc3c(c2)C(=O)N([C@H](C)CO)C[C@@H](C)[C@H](CN(C)S(=O)(=O)c2ccc(Cl)cc2)O3)cc1	x	x	8.5
C[C@H](CO)N1C[C@H](C)[C@H](CN(C)Cc2ccc(Oc3ccccc3)cc2)Oc2c(NC(=O)Nc3cccc4ccccc34)cccc2C1=O	-59.2	-0.3	65.6*
Cc1noc(C)c1S(=O)(=O)N(C)C[C@@H]1OCCCC[C@@H](C)Oc2ccc(NC(=O)Cc3ccccc3)cc2C(=O)N([C@H](C)CO)C[C@@H]1C	8.2	x	-10.4
C[C@H]1CN([C@@H](C)CO)C(=O)Cc2cc(NC(=O)Cc3cn(C)c4ccccc34)ccc2O[C@H]1CN(C)Cc1ccc(Oc2ccccc2)cc1	-42.6	-0.6	58.8*
C[C@H](CO)N1C[C@H](C)[C@@H](CN(C)Cc2ccc3c(c2)OCO3)Oc2ccc(N(C)C)cc2CC1=O	x	0.5	x
Cc1noc(C)c1S(=O)(=O)Nc1ccc2c(c1)C(=O)N([C@@H](C)CO)C[C@H](C)[C@H](CN(C)C(=O)Cc1ccccc1)OCCCC[C@H](C)O2	x	-0.5	x
Cc1noc(C)c1S(=O)(=O)Nc1ccc2c(c1)C(=O)N([C@H](C)CO)C[C@H](C)[C@H](CN(C)Cc1ccc(-c3ccccc3)cc1)O2	-16.8	-0.2	65.3*
C[C@H]1CN([C@@H](C)CO)C(=O)c2cccc(NS(=O)(=O)c3ccccc3)c2O[C@H]1CN(C)Cc1ccc(C(=O)Nc2ccccc2N)cc1	-10.3	-0.8	53.4
O=C(NO)c1cccc(C(=O)N/N=C/C2=CCCCC2)c1	-3.6	-0.5	-3.1
SMILES	INS-1E ATP HTS	A1 apoptosis 2	T cruzi intra
COc1ccc(S(=O)(=O)Nc2ccc3c(c2)CC(=O)N([C@@H](C)CO)C[C@@H](C)[C@@H](CN(C)Cc2ccc4c(c2)OCO4)O3)cc1	-4.2	0.2	3.9
C[C@H](CO)N1C[C@H](C)[C@H](CN(C)Cc2ccc(C(=O)Nc3ccccc3N)cc2)Oc2c(NC(=O)Nc3ccc4c(c3)OCO4)cccc2C1=O	-10.3	0.3	54.8
C[C@@H]1CN([C@H](C)CO)C(=O)c2cc(NC(=O)c3ccncc3)ccc2O[C@H]1CN(C)S(C)(=O)=O	4.4	x	-7.7
C[C@@H]1CCCCO[C@H](CN(C)C)[C@H](C)CN([C@H](C)CO)C(=O)c2cc(NC(=O)Nc3cccc4ccccc34)ccc2O1	x	0.8	x
C[C@@H]1CN([C@H](C)CO)C(=O)Cc2cc(NC(=O)Nc3ccc(C(F)(F)F)cc3)ccc2O[C@H]1CN(C)Cc1ccccc1	-8.2	x	72.5*
C[C@H]1CN([C@@H](C)CO)C(=O)c2cc(NC(=O)Nc3cccc4ccccc34)ccc2O[C@H]1CN(C)Cc1ccc(-c2ccccc2)cc1	x	0.4	18.6
C[C@@H]1CN([C@H](C)CO)C(=O)c2cc(NC(=O)Cc3cn(C)c4ccccc34)ccc2O[C@H]1CN(C)Cc1ccc(-c2ccccc2)cc1	-10.3	-1.5	13.0
CC(C)(C)OC(=O)N1CCC[C@H]1/C=N/NC(=O)CCCCCC(=O)O	5.8	x	-5.4
C[C@@H]1CN([C@H](C)CO)C(=O)Cc2cc(NS(=O)(=O)c3ccc(F)cc3)ccc2O[C@@H]1CN(C)Cc1ccc(Cl)c(Cl)c1	-34.2	x	63.1*
COc1ccc(NC(=O)N(C)C[C@@H]2Oc3ccc(NS(=O)(=O)c4ccc(Cl)cc4)cc3CC(=O)N([C@H](C)CO)C[C@@H]2C)cc1	-5.9	0.2	-15.9
C[C@@H]1CN([C@@H](C)CO)C(=O)Cc2cc(NS(=O)(=O)c3ccc(F)cc3)ccc2O[C@@H]1CN(C)Cc1ccccc1	-8.3	x	40.3
C[C@@H]1CN([C@@H](C)CO)C(=O)c2cccc(NC(=O)c3ccncc3)c2O[C@@H]1CN(C)Cc1ccc(Oc2ccccc2)cc1	-19.7	1.6	77.9*
C[C@@H]1CN([C@H](C)CO)C(=O)Cc2cc(NC(=O)Nc3ccc(C(F)(F)F)cc3)ccc2O[C@@H]1CN(C)Cc1ccc2c(c1)OCO2	-59.0	-0.1	62.0*
C[C@@H]1CN([C@@H](C)CO)C(=O)c2cccc(NC(=O)c3nc4ccccc4s3)c2O[C@@H]1CN(C)CC1CCCCC1	-48.5	x	76.3*
C[C@@H]1CCCCO[C@H](CN(C)Cc2ccccc2)[C@@H](C)CN([C@@H](C)CO)C(=O)c2cc(NC(=O)c3ccncc3)ccc2O1	x	0.6	x
COc1ccc(NC(=O)Nc2cccc3c2O[C@@H](CN(C)Cc2ccc(Oc4ccccc4)cc2)[C@@H](C)CN([C@@H](C)CO)C3=O)cc1	-38.6	-0.9	35.5
COc1ccc(S(=O)(=O)N(C)C[C@@H]2Oc3ccc(NS(=O)(=O)c4ccc(C)cc4)cc3CC(=O)N([C@@H](C)CO)C[C@@H]2C)cc1	9.1	x	-4.3
